The source made the active and inactive calls. No cut-off for these calls is given here.
Experiments:
[1] = target: T1, Vitamin D3 receptor (Homo sapiens) (UniProt P11473); assay: Agonist activity at VDR in human HL60 cells assessed as induction of cell differentiation at >50 uM after 96 hrs by NBT reduction assay; type: cell-based; conditions: HL-60
T1 sequence (whole entry): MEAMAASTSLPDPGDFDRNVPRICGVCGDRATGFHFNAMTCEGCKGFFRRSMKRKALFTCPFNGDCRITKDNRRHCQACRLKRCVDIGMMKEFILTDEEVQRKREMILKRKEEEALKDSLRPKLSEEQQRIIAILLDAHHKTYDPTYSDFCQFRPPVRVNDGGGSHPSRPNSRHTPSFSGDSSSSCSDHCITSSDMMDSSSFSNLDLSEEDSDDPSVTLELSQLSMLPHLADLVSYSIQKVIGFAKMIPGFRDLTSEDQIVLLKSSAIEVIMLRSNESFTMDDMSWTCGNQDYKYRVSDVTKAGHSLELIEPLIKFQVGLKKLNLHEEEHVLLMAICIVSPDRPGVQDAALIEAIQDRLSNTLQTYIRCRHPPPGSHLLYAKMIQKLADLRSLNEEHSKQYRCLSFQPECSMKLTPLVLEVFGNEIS

HaCaT [2] = assay: Cytotoxicity against human HaCaT cells at >50 uM after 48 hrs by MTT assay; type: functional, cell-based
Summary of the method: (§1)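 HaCaT or MCF-7 cells grown 48 h at 37 °C, 5% CO₂, no medium change. MTT (5 mg/mL) with DMEM added, 4 h. Medium replaced by DMSO to dissolve formazan, A570 read. IC50 from log-linear dose regression. Compounds above 85% efficacy rescreened for the final IC50. Triplicate experiments.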

MCF7 [3] = assay: Cytotoxicity against human MCF7 cells at >50 uM after 48 hrs by MTT assay; type: functional, cell-based; summary of the method: as §1
HaCaT [4] = assay: Cytotoxicity against human HaCaT cells after 48 hrs by MTT assay; type: functional, cell-based; summary of the method: as §1
MCF7 [5] = assay: Cytotoxicity against human MCF7 cells after 48 hrs by MTT assay; type: functional, cell-based; conditions: MCF7, 48 h; summary of the method: as §1
Mus musculus [6] = assay: In vivo calcemic activity in ICR mouse assessed as serum calcium level at 0.5 mg/kg, sc administered for 7 days (reference value: 8.76 mg/dL); type: ADME, organism-based; parameters: dose 0.5 mg/kg, route subcutaneous; conditions: 168 h
Mus musculus [7] = assay: In vivo calcemic activity in ICR mouse assessed as serum calcium level at 30 mg/kg, sc administered for 7 days (reference value: 8.76 mg/dL); type: ADME, organism-based; parameters: dose 30 mg/kg, route subcutaneous; conditions: 168 h
Mus musculus [8] = assay: In vivo calcemic activity in ICR mouse assessed as serum calcium level at 10 mg/kg, sc administered for 7 days (reference value: 8.76 mg/dL); type: ADME, organism-based; parameters: dose 10 mg/kg, route subcutaneous; conditions: 168 h
Mus musculus [9] = assay: In vivo calcemic activity in ICR mouse assessed as serum calcium level at 5 ug/kg, sc administered for 7 days (reference value: 8.76 mg/dL); type: ADME, organism-based; conditions: 0.005 mg/kg, 168 h

For `CCn1c(C(=O)NCC(=O)O)ccc1C(CC)(CC)c1ccc(OCC(O)C(C)(C)C)c(C)c1` (stereo unspecified), the Activity [1] was “inactive”.

In the case of `CCC(CC)(c1ccc(OCC(=O)C(C)(C)C)c(C)c1)c1ccc(C(=O)NCC(=O)OC)n1C`, the “growth inhibition (GI)” value (HaCaT [2]) is reported as “inactive” and the “growth inhibition (GI)” value (MCF7 [3]) is reported as “inactive”.

`CCn1c(C(=O)NCCC(=O)O)ccc1C(CC)(CC)c1ccc(OCC(=O)C(C)(C)C)c(C)c1` was tested, and the Activity [1] was “inactive”.

With `CCC(CC)(c1ccc(OCC(O)C(C)(C)C)c(C)c1)c1ccc(C(=O)NCC(=O)O)n1C` (stereo unspecified) the IC50 (HaCaT [4]) was 9.81 µM and the “growth inhibition (GI)” value (MCF7 [3]) was “inactive”.

In the case of `CCn1c(C(=O)N[C@H](CO)CCO)ccc1C(CC)(CC)c1ccc(OCC(O)C(C)(C)C)c(C)c1` (stereo partly specified), the IC50 (MCF7 [5]) is reported as 0.3 µM and the IC50 (HaCaT [4]) is reported as 1.25 µM.

In the case of `CCC(CC)(c1ccc(OCC(O)C(C)(C)C)c(C)c1)c1ccc(C(=O)N[C@@H](C)C(=O)O)n1C` (stereo partly specified), the Activity [1] is reported as “inactive”.

With `CCC(CC)(c1ccc(OCC(=O)C(C)(C)C)c(C)c1)c1ccc(C(=O)N[C@@H](C)C(=O)OC)n1C` the Activity [1] was “inactive”.

In the case of `CCn1c(C(=O)N[C@@H](CC(=O)O)C(=O)O)ccc1C(CC)(CC)c1ccc(OCC(O)C(C)(C)C)c(C)c1` (stereo partly specified), the Activity [1] is reported as “inactive”.

With `CCn1c(C(=O)N[C@@H](CC(=O)O)C(=O)O)ccc1C(CC)(CC)c1ccc(OCC(=O)C(C)(C)C)c(C)c1` the Activity [1] was “inactive”.

In the case of `CCn1c(C(=O)NCCCO)ccc1C(CC)(CC)c1ccc(OCC(O)C(C)(C)C)c(C)c1` (stereo unspecified), the Activity [1] is reported as “inactive”.

With `CCC(CC)(c1ccc(OCC(=O)C(C)(C)C)c(C)c1)c1ccc(C(=O)N[C@@H](CC(=O)O)C(=O)O)n1C` the “growth inhibition (GI)” value (HaCaT [2]) was “inactive” and the IC50 (MCF7 [5]) was 0.16 µM.

In the case of `CCC(CC)(c1ccc(OCC(=O)C(C)(C)C)c(C)c1)c1ccc(C(=O)N[C@@H](CC(=O)OC)C(=O)OC)n1C`, the Activity [1] is reported as “inactive”.

For `CCC(CC)(c1ccc(OCC(O)C(C)(C)C)c(C)c1)c1ccc(C(=O)N[C@@H](C)CO)n1C` (stereo partly specified), the IC50 (HaCaT [4]) was 15.7 µM and the “growth inhibition (GI)” value (MCF7 [3]) was “inactive”.

For `CCn1c(C(=O)NCCC(=O)OC)ccc1C(CC)(CC)c1ccc(OCC(=O)C(C)(C)C)c(C)c1`, the Activity [1] was “inactive”.

With `CCn1c(C(=O)NCCC(=O)O)ccc1C(CC)(CC)c1ccc(OCC(O)C(C)(C)C)c(C)c1` (stereo unspecified) the “growth inhibition (GI)” value (HaCaT [2]) was “inactive” and the “growth inhibition (GI)” value (MCF7 [3]) was “inactive”.

In the case of `CCn1c(C(=O)NCC(=O)OC)ccc1C(CC)(CC)c1ccc(OCC(=O)C(C)(C)C)c(C)c1`, the “growth inhibition (GI)” value (HaCaT [2]) is reported as “inactive” and the “growth inhibition (GI)” value (MCF7 [3]) is reported as “inactive”.

In the case of `CCC(CC)(c1ccc(OCC(O)C(C)(C)C)c(C)c1)c1ccc(C(=O)NCCO)n1C` (stereo unspecified), the Activity [1] is reported as “inactive”.

With `CCn1c(C(=O)NCC(=O)O)ccc1C(CC)(CC)c1ccc(OCC(=O)C(C)(C)C)c(C)c1` the Activity [1] was “inactive”.

In the case of `CCn1c(C(=O)N[C@@H](CC(=O)OC)C(=O)OC)ccc1C(CC)(CC)c1ccc(OCC(=O)C(C)(C)C)c(C)c1`, the Activity [1] is reported as “inactive”.

Molecule `CCC(CC)(c1ccc(OCC(O)C(C)(C)C)c(C)c1)c1ccc(C(=O)N[C@H](CO)CCO)n1C` (stereo partly specified) has an Activity (Mus musculus [6]) of 8.91 mg/dL, an IC50 (MCF7 [5]) of 0.00783 µM and an IC50 (HaCaT [4]) of 0.19 µM. The Activity (Mus musculus [7]) was 8.94 mg/dL and the Activity (Mus musculus [8]) was 9.29 mg/dL.

For `CCn1c(C(=O)N[C@@H](C)C(=O)O)ccc1C(CC)(CC)c1ccc(OCC(O)C(C)(C)C)c(C)c1` (stereo partly specified), the “growth inhibition (GI)” value (HaCaT [2]) was “inactive” and the IC50 (MCF7 [5]) was 0.18 µM.

For `CCn1c(C(=O)N[C@@H](C)CO)ccc1C(CC)(CC)c1ccc(OCC(O)C(C)(C)C)c(C)c1` (stereo partly specified), the Activity (Mus musculus [6]) was 8.09 mg/dL, the IC50 (MCF7 [5]) was 0.307 µM and the IC50 (HaCaT [4]) was 2.06 µM. The Activity (Mus musculus [7]) was 9.08 mg/dL and the Activity (Mus musculus [8]) was 8.3 mg/dL.

In the case of `CCC(CC)(c1ccc(OCC(O)C(C)(C)C)c(C)c1)c1ccc(C(=O)NCCC(=O)O)n1C` (stereo unspecified), the “growth inhibition (GI)” value (HaCaT [2]) is reported as “inactive” and the “growth inhibition (GI)” value (MCF7 [3]) is reported as “inactive”.

In the case of `CCC(CC)(c1ccc(OCC(=O)C(C)(C)C)c(C)c1)c1ccc(C(=O)NCC(=O)O)n1C`, the Activity [1] is reported as “inactive”.

`CCC(CC)(c1ccc(OCC(O)C(C)(C)C)c(C)c1)c1ccc(C(=O)N[C@@H](CC(=O)O)C(=O)O)n1C` (stereo partly specified) was tested, and the Activity [1] was “inactive”.

In the case of `CCn1c(C(=O)N[C@@H](C)C(=O)OC)ccc1C(CC)(CC)c1ccc(OCC(=O)C(C)(C)C)c(C)c1`, the Activity [1] is reported as “inactive”.

For `CCC(CC)(c1ccc(OCC(O)C(C)(C)C)c(C)c1)c1ccc(C(=O)NCCCO)n1C` (stereo unspecified), the “growth inhibition (GI)” value (HaCaT [2]) was “inactive” and the IC50 (MCF7 [5]) was 16.4 µM.

In the case of `CCC(CC)(c1ccc(OCC(=O)C(C)(C)C)c(C)c1)c1ccc(C(=O)NCCC(=O)O)n1C`, the Activity [1] is reported as “inactive”.

`CCC(CC)(c1ccc(OCC(=O)C(C)(C)C)c(C)c1)c1ccc(C(=O)NCCC(=O)OC)n1C` was tested, and the IC50 (HaCaT [4]) was 28.9 µM and the “growth inhibition (GI)” value (MCF7 [3]) was “inactive”.

Molecule `C=C1/C(=C\C=C2/CCC[C@]3(C)[C@@H]([C@H](C)CC[C@@H](O)C(C)C)CC[C@@H]23)C[C@@H](O)C[C@@H]1O` [TACALCITOL] has an IC50 (MCF7 [5]) of 0.057 µM, an IC50 (HaCaT [4]) of 2.07 µM and an Activity (Mus musculus [9]) of 12.14 mg/dL.

For `CCn1c(C(=O)N[C@@H](C)C(=O)O)ccc1C(CC)(CC)c1ccc(OCC(=O)C(C)(C)C)c(C)c1`, the Activity [1] was “inactive”.

In the case of `CCC(CC)(c1ccc(OCC(=O)C(C)(C)C)c(C)c1)c1ccc(C(=O)N[C@@H](C)C(=O)O)n1C`, the “growth inhibition (GI)” value (HaCaT [2]) is reported as “inactive” and the “growth inhibition (GI)” value (MCF7 [3]) is reported as “inactive”.

In the case of `CCn1c(C(=O)NCCO)ccc1C(CC)(CC)c1ccc(OCC(O)C(C)(C)C)c(C)c1` (stereo unspecified), the IC50 (MCF7 [5]) is reported as 1.81 µM and the IC50 (HaCaT [4]) is reported as 2.08 µM.
